Measurements from ChEMBL document CHEMBL4308883, “Development of hydroxamate-based histone deacetylase inhibitors containing 1,2,4-oxadiazole moiety core with antitumor activities” (Bioorg Med Chem Lett, 2019).

Assays:
[1] = system: HCCLM3; test: Antiproliferative activity against human HCCLM3 cells after 48 hrs by MTT assay; assay type: functional, cell-based; settings: HCCLM3, 48 h
[2] = molecular target: T1, Histone deacetylase 1 (Homo sapiens, UniProt Q13547); test: Inhibition of HDAC1 (unknown origin) using Boc-Lys (Ac)-AMC as substrate measured after 60 mins by […]
[3] = system: HepG2; test: Induction of apoptosis in human HepG2 cells assessed as late apoptotic cells at 2.5 uM after 48 hrs by annexin V-FITC/propidium iodide staining based assay (reference value: 1.8 %); assay type: functional
[4] = system: HepG2; test: Induction of apoptosis in human HepG2 cells assessed as early apoptotic cells at 5 uM after 48 hrs by annexin V-FITC/propidium iodide staining based assay (reference value: 3.2 %); assay type: functional
[5] = molecular target: T1, Histone deacetylase 1; test: Inhibition of HDAC1 in human HepG2 cells assessed as increase in acetylated histone H3 levels by Western blot analysis; assay type: cell-based
Procedure, shortened: (§1)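 HepG2 cells were treated at three concentrations (1.25, 2.5 and 5.0), with SAHA as the reference. Acetylated histone H3 and H4 were detected by immunoblotting. Ac-H3 and Ac-H4 band intensities were quantified by densitometric scanning and normalised to β-actin, n = 3.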

[6] = molecular target: T1, Histone deacetylase 1; test: Inhibition of HDAC1 in human HepG2 cells assessed as increase in acetylated histone H4 levels by Western blot analysis; assay type: cell-based; procedure, shortened: as §1
[7] = system: HepG2; test: Induction of apoptosis in human HepG2 cells assessed as early apoptotic cells at 1.25 uM after 48 hrs by annexin V-FITC/propidium iodide staining based assay (reference value: 3.2 %); assay type: functional
[8] = system: HepG2; test: Induction of apoptosis in human HepG2 cells assessed as late apoptotic cells at 1.25 uM after 48 hrs by annexin V-FITC/propidium iodide staining based assay (reference value: 1.8 %); assay type: functional
[9] = system: HepG2; test: Induction of apoptosis in human HepG2 cells assessed as early apoptotic cells at 2.5 uM after 48 hrs by annexin V-FITC/propidium iodide staining based assay (reference value: 3.2 %); assay type: functional
[10] = system: HepG2; test: Antiproliferative activity against human HepG2 cells after 48 hrs by MTT assay; assay type: functional, cell-based; settings: HepG2, 48 h
[11] = system: HepG2; test: Potency index, ratio of SAHA IC50 to test compound IC50 for antiproliferative activity against human HepG2 cells; assay type: functional
[12] = system: HepG2; test: Induction of apoptosis in human HepG2 cells after 48 hrs by annexin V-FITC/propidium iodide staining based assay; assay type: functional, cell-based
[13] = system: HepG2; test: Induction of apoptosis in human HepG2 cells assessed as late apoptotic cells at 5 uM after 48 hrs by annexin V-FITC/propidium iodide staining based assay (reference value: 1.8 %); assay type: functional
[14] = molecular target: T1, Histone deacetylase 1; test: Potency index, ratio of SAHA IC50 to test compound IC50 for HDAC1 (unknown origin)

T1 sequence (Q13547 whole entry): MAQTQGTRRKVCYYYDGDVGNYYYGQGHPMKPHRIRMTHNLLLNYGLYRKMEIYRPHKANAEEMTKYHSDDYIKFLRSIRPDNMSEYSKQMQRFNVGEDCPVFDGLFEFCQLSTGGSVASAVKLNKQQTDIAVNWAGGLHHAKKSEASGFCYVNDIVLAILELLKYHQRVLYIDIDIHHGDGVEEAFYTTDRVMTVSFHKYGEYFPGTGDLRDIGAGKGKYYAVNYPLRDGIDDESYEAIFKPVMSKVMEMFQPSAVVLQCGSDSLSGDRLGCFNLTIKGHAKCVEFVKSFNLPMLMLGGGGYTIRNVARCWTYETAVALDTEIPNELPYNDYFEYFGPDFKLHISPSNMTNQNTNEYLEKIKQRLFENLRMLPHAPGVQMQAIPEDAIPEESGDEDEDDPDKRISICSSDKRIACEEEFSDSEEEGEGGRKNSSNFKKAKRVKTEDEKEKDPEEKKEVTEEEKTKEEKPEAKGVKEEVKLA

Compound	IC50 [1] [nM]	IC50 [2] [nM]	Activity [3] [%]	Activity [4] [%]	inhibition [5]	inhibition [6]	Activity [7] [%]	Activity [8] [%]	Activity [9] [%]	IC50 [10] [nM]	Ratio IC50 [11]	Activity [12]	Activity [13] [%]	Ratio IC50 [14]
COc1ccc(N(Cc2noc(-c3ccccc3)n2)C(=O)CCCCCC(=O)NO)cc1	5190	8.2	11.3	50.2	Dose-dependent effect	Dose-dependent effect	40.7	10.1	42.7	1070	2 - 4	Dose-dependent effect	11.5	2
COc1ccc(N(Cc2noc(-c3cccc(C)c3)n2)C(=O)CCCCCC(=O)NO)cc1	6830	12.1	–	–	–	–	–	–	–	1680	2 - 4	–	–	–
O=C(CCCCCCC(=O)Nc1ccccc1)NO [VORINOSTAT]	–	–	10.7	40.4	–	–	29.7	9.3	33.5	–	–	–	10.7	–
COc1ccc(N(Cc2noc(-c3cccc(F)c3)n2)C(=O)CCCCCC(=O)NO)cc1	6560	10.5	14	50.8	Dose-dependent effect	Dose-dependent effect	44.6	11.1	44	1030	2 - 4	Dose-dependent effect	10	–
